≈ marks a conversion by molar mass, not a printed value.
Assays:
Format in all cases: functional
Aspergillus niger = assay: Antifungal activity against Aspergillus niger MTCC 282 assessed as inhibition of mycelial growth for 7 days by poisoned food method
How it was run: (§1)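 Poisoned food method. Compound at 4.0 mg/mL in DMSO was mixed into agar, poured and solidified at room temperature. Each plate was inoculated centrally with an 8 mm plug from an actively growing colony and incubated at 25 °C for 7 days. Colony diameter was converted to percent mycelial inhibition, in triplicate. Controls were DMSO (negative) and fluconazole (positive).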

Staphylococcus aureus [1] = assay: Antibacterial activity against Staphylococcus aureus MTCC 96 for 24 hrs by agar diffusion method
How it was run: (§2)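 Agar well diffusion on Mueller Hinton agar plates swabbed with bacterial suspension of approx. 1.5 × 10⁸ cfu/mL. 8 mm wells were loaded with compound at 4.0 mg/mL in DMSO. Plates were incubated 37 °C for 24 h. Read-out was inhibition zone diameter in mm, including the 8 mm well, as mean of three replicates. Controls were DMSO (negative) and ciprofloxacin (positive).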

Bacillus subtilis [2] = assay: Antibacterial activity against Bacillus subtilis MTCC 121 for 24 hrs by macrodilution method; conditions: MTCC 121, 24 h
How it was run: (§3)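 MIC by NCCLS macrodilution tube method. Tubes were inoculated with bacteria at 1.5 × 10⁸ cfu/mL and incubated at 37 °C for 24 h. Turbidity was scored visually. Ciprofloxacin served as control.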

Aspergillus flavus = assay: Antifungal activity against Aspergillus flavus MTCC 871 assessed as inhibition of mycelial growth for 7 days by poisoned food method; how it was run: as §1
Staphylococcus aureus [3] = assay: Antibacterial activity against Staphylococcus aureus MTCC 96 for 24 hrs by macrodilution method; conditions: MTCC 96, 24 h; how it was run: as §3
Bacillus subtilis [4] = assay: Antibacterial activity against Bacillus subtilis MTCC 121 for 24 hrs by agar diffusion method; how it was run: as §2

SMILES	inhibition (INH) (Aspergillus niger)	diameter of the inhibition zone (DIZ) (Staphylococcus aureus [1])	MIC (Bacillus subtilis [2])	inhibition (INH) (Aspergillus flavus)	MIC (Staphylococcus aureus [3])	diameter of the inhibition zone (DIZ) (Bacillus subtilis [4])
NS(=O)(=O)c1ccc(-n2cc(C(=O)O)c(-c3ccccc3)n2)cc1	50%	15.3 mm	128 µg/mL (≈ 373 µM)	55.5%	128 µg/mL (≈ 373 µM)	16.6 mm
Cc1ccc(-c2nn(-c3ccc(S(N)(=O)=O)cc3)cc2C(=O)O)cc1	46.6%	14.6 mm	64 µg/mL (≈ 179 µM)	51.1%	> 128 µg/mL	17.3 mm
COc1ccc(-c2nn(-c3ccc(S(N)(=O)=O)cc3)cc2C(=O)O)cc1	44.4%	15.6 mm	64 µg/mL (≈ 171 µM)	44.4%	128 µg/mL (≈ 343 µM)	17 mm
NS(=O)(=O)c1ccc(-n2cc(C(=O)O)c(-c3ccc(F)cc3)n2)cc1	52.5%	15 mm	64 µg/mL (≈ 177 µM)	48.8%	128 µg/mL (≈ 354 µM)	18.6 mm
NS(=O)(=O)c1ccc(-n2cc(C(=O)O)c(-c3ccc(Cl)cc3)n2)cc1	45.5%	18.6 mm	32 µg/mL (≈ 84.7 µM)	44.4%	64 µg/mL (≈ 169 µM)	21.6 mm
NC(=S)c1cn(-c2ccc(S(N)(=O)=O)cc2)nc1-c1ccc(F)cc1	44.4%	17.6 mm	128 µg/mL (≈ 340 µM)	61.1%	64 µg/mL (≈ 170 µM)	15.3 mm
NC(=S)c1cn(-c2ccc(S(N)(=O)=O)cc2)nc1-c1ccc(Cl)cc1	50%	18.3 mm	> 128 µg/mL	52.5%	64 µg/mL (≈ 163 µM)	14.6 mm
NC(=S)c1cn(-c2ccc(S(N)(=O)=O)cc2)nc1-c1ccc(Br)cc1	44.4%	21.6 mm	64 µg/mL (≈ 146 µM)	51.1%	32 µg/mL (≈ 73.2 µM)	18.3 mm
NC(=S)c1cn(-c2ccc(S(N)(=O)=O)cc2)nc1-c1cccs1	61.1%	20.3 mm	64 µg/mL (≈ 176 µM)	55.5%	64 µg/mL (≈ 176 µM)	17.6 mm
NS(=O)(=O)c1ccc(-n2cc(C(=O)O)c(-c3ccc(Br)cc3)n2)cc1	51.1%	15.6 mm	> 128 µg/mL	45.5%	128 µg/mL (≈ 303 µM)	14.3 mm
NS(=O)(=O)c1ccc(-n2cc(C(=O)O)c(-c3ccc([N+](=O)[O-])cc3)n2)cc1	61.1%	14.6 mm	128 µg/mL (≈ 330 µM)	57.7%	> 128 µg/mL	15 mm
NS(=O)(=O)c1ccc(-n2cc(C(=O)O)c(-c3cccs3)n2)cc1	57.7%	18.6 mm	128 µg/mL (≈ 366 µM)	55.5%	64 µg/mL (≈ 183 µM)	15.6 mm
NC(=S)c1cn(-c2ccc(S(N)(=O)=O)cc2)nc1-c1ccccc1	50%	15.3 mm	128 µg/mL (≈ 357 µM)	53.3%	128 µg/mL (≈ 357 µM)	15 mm
Cc1ccc(-c2nn(-c3ccc(S(N)(=O)=O)cc3)cc2C(N)=S)cc1	44.4%	21.6 mm	128 µg/mL (≈ 344 µM)	51.1%	32 µg/mL (≈ 85.9 µM)	16.3 mm
COc1ccc(-c2nn(-c3ccc(S(N)(=O)=O)cc3)cc2C(N)=S)cc1	55.5%	16.6 mm	128 µg/mL (≈ 329 µM)	57.7%	128 µg/mL (≈ 329 µM)	15.6 mm
O=C(O)c1cn(C2CC2)c2cc(N3CCNCC3)c(F)cc2c1=O [CIPROFLOXACIN]		27.6 mm	5 µg/mL (≈ 15.1 µM)		5 µg/mL (≈ 15.1 µM)	26.3 mm
OC(Cn1cncn1)(Cn1cncn1)c1ccc(F)cc1F [FLUCONAZOLE]	75.3%			74.6%		

Reference: ChEMBL document CHEMBL1759833, “Synthesis and biological evaluation of some 4-functionalized-pyrazoles as antimicrobial agents” (2011)
